Measured values as given in ChEMBL document CHEMBL1153215, “Investigation of the sequence and length dependence for cell-penetrating prenylated peptides” (Bioorg Med Chem Lett, 2010).
Where a SMILES comes first, the peptide text is derived from it. Bridges are numbered along the chain shown (N, C = ends). Roman numbers before positions name the chains, in order. The star is where a group is joined. Geranylgeranyl = CC(C)=CCC/C(C)=C/CC/C(C)=C/CC/C(C)=C/C*; Acryloyl(2E,3-(2-furyl)) = O=C(/C=C/c1ccco1)*

Key:
Type in all cases: ADME, cell-based
[1] = system: HeLa; experiment: Cellular uptake in human HeLa cells at 0.3 to 3 uM after 1 hr by confocal laser-scanning microscopy
Outline: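 Fluorescein-labelled peptides were incubated with HeLa cells for 1 h, then the cells were washed. Cells were either fixed in 3.7% formaldehyde (1 μM peptide) or imaged live without fixation (3 μM peptide). Hoechst stained the nucleus and wheat germ agglutinin–Alexa Fluor 594 stained the plasma membrane. Internalization was viewed by confocal microscopy.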

[2] = system: HeLa; experiment: Cellular uptake in human HeLa cells at 0.3 to 3 uM by FACS
Outline: (§1)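 HeLa cells were incubated with 0.3, 1.0 or 3.0 μM fluorescein-linked peptide for 1 h at 37 °C. Cells were then trypsinized and washed to remove surface-bound peptide. Fluorescence of 10,000 cells was read by flow cytometry, in triplicate. Values are geometric mean relative fluorescence ± standard deviation.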

[3] = system: HeLa; experiment: Cellular uptake in human HeLa cells at […] at 4 degC condition by FACS
Outline: as §1, with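 “with” for “with 0.3,”, “1.0” for “1.0 or 3.0”, “at 4 °C,” for “for 1 h”, “°C, or under ATP-depleting conditions.” for “°C.”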

[4] = system: HeLa; experiment: Cellular uptake in human HeLa cells at 0.3 to 3 uM at 37 degC condition by FACS; outline: as §1

Row | Activity [1] | Activity [2] | Activity [3] | Activity [4] | Compound
1 | Active | Active | Active | Active | CC(C)=CCC/C(C)=C/CC/C(C)=C/CC/C(C)=C/CSC[C@H](NC(=O)[C@H](CCCNC(=N)N)NC(=O)[C@H](CCCNC(=N)N)NC(=O)/C=C/c1ccco1)C(N)=O
2 | Active | Active | Active | Active | CC(C)=CCC/C(C)=C/CC/C(C)=C/CC/C(C)=C/CSC[C@H](NC(=O)[C@H](CCCNC(=N)N)NC(=O)/C=C/c1ccco1)C(N)=O
3 | Active | Active | Active | Active | CC(=O)N[C@@H](CCCCNC(=O)/C=C/c1ccco1)C(=O)N[C@@H](C)C(=O)N[C@@H](C)C(=O)N[C@@H](C)C(=O)N[C@@H](CO)C(=O)N[C@@H](CCCNC(=N)N)C(=O)N[C@@H](CCCNC(=N)N)C(=O)N[C@@H](CSC/C=C(\C)CC/C=C(\C)CC/C=C(\C)CCC=C(C)C)C(N)=O (Ac-K(Acryloyl(2E,3-(2-furyl)))AAASRRC(Geranylgeranyl)-NH2)
4 | Active | Active | Active | Active | CC(=O)N[C@@H](CCCCNC(=O)/C=C/c1ccco1)C(=O)N[C@@H](C)C(=O)N[C@@H](CO)C(=O)N[C@@H](CCCNC(=N)N)C(=O)N[C@@H](CCCNC(=N)N)C(=O)N[C@@H](CSC/C=C(\C)CC/C=C(\C)CC/C=C(\C)CCC=C(C)C)C(N)=O (Ac-K(Acryloyl(2E,3-(2-furyl)))ASRRC(Geranylgeranyl)-NH2)
5 | Active | Active | Active | Active | CC[C@H](C)[C@H](NC(=O)[C@H](CCCCN)NC(=O)[C@@H](NC(=O)[C@H](CC(N)=O)NC(=O)[C@H](CCCNC(=N)N)NC(=O)[C@@H](N)CSSC[C@H](NC(=O)[C@H](CCCNC(=N)N)NC(=O)[C@H](CCCNC(=N)N)NC(=O)[C@H](CO)NC(=O)[C@H](CCCCN)NC(=O)[C@H](CCCCN)NC(=O)/C=C/c1ccco1)C(=O)N[C@H](C(=O)N[C@@H](CC(C)C)C(=O)N[C@@H](CC(C)C)C(=O)O)C(C)C)[C@@H](C)CC)C(=O)N[C@@H](Cc1c[nH]c2ccccc12)C(=O)N[C@@H](Cc1ccccc1)C(=O)N[C@@H](CCC(N)=O)C(=O)N[C@@H](CC(N)=O)C(=O)N[C@@H](CCCNC(=N)N)C(=O)N[C@@H](CCCNC(=N)N)C(=O)N[C@@H](CC(N)=O)C(=O)N[C@@H](CC(C)C)C(=O)N[C@@H](CCCCN)C(=O)N[C@@H](Cc1c[nH]c2ccccc12)C(=O)N[C@@H](CCCCN)C(=O)N[C@@H](CCCCN)C(=O)O (I: H-CRNIKIWFQNRRNLKWKK-OH / II: {Acryloyl(2E,3-(2-furyl))}-KKSRRCVLL-OH; disulfide I:1-II:6)
